PTEN del growth: growth suppression of PTEN-null HCT116, primary screen, cell-based, CellTiter-Glo. viability, % at 10 µM. AID 827, 2007. 1.2% of 140,000 active. HCT116 PTEN-null viability, 60 h; hits give low values;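 active means viability at or below a set limit, 4 SD under the median of all tested compounds, cut at about 3.7% in these data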;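 further: PTEN knockout HCT116 line with beta catenin targeted HCT116 as companion control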
Dynein transport: inhibitors of GR-EGFP nuclear translocation, primary screen, dynein cargo transport inhibitor project, imaging, high-content, 3617.4 mouse cells | test concentration mostly 20 µM; stimulated with dexamethasone, 1 µM; hits give low values | z-score, hits read low | 0.47% of 220,000 active;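 active means plate z-score of nuclear minus cytoplasmic receptor signal below a set negative limit, without overly bright fluorescence or cell loss, cut at about -3.5 in these data, passing the limit was not always enough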;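 further: z-score of nuclear minus cytoplasmic ring GR-EGFP intensity difference per well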
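Buffer or medium: tetracycline-free induction medium containing charcoal-stripped FBS / Reagent: dexamethasone agonist, 1.0 µM final, for 30 min / Technique: automated 10x imaging of fixed Hoechst-stained cells / Times: induction 48 h, compound 1 h, agonist 30 min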
Autophagy HCS: autophagy modulators in MEF cells, primary screen, imaging, high-content, MEF GFP-LC3; MEF GFP-LC3 puncta imaging; test concentration mostly 10 µM; calls only at 10 µM (by protocol); 0.98% of 190,000 active;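 active means percentage of spot-positive cells more than 3 SD above its plate mean, without a fluorescence outlier flag or 80% toxicity; inconclusive means no clear call, values can overlap the other calls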;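 further: spot-positive cell cutoff set from DMSO-treated cells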
sdo1 growth: growth rescue of sdo1-depleted yeast, primary screen, S. cerevisiae, bone marrow failure model | z-score at 10 µM | AID 817, 2007 | 0.21% of 140,000 active | S. cerevisiae sdo1-depleted JHY4D growth rescue, OD600 30 h; hits give high values; pdr5 snq2 efflux-pump mutant strain;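 active means z-score above 3 at both the 24 hr and the 30 hr optical density reads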;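 further: z-score against mean and SD of all compound wells on the same plate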
HCT116 bCat-KO: primary screen for growth suppressors in beta-catenin knockout HCT116 cells (colon tumor, human); HCT116 beta-catenin knockout viability, CellTiter-Glo, 60 h; hits give low values; viability, % at 10 µM; 1.5% of 140,000 active; AID 818, 2007;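 active means viability at or under a set limit, the compound median less 4 SD, cut at about 6% in these data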;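 further: 0% = Hyamine 1622 control at 20 µM and 100% = untreated cell control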
* hit, by the source's call; i = inactive; ? = inconclusive; . = no result given; + = active, no number; ! = not active in a repeat; [ ] = remark or other dose. Rows were chosen to be rich in hits. Some 2.2% of all compounds tested hit in one or more screens of this group.

SMILES | PTEN del growth | Dynein transport | Autophagy HCS | sdo1 growth | HCT116 bCat-KO
Cc1cc2c(N=O)c(NO)ccc2[nH]1 | 5 | 0.15 | i | 1.4 | 4.7*
COC(=O)[C@@]1(Cc2ccc(F)cc2)[C@H]2c3cc(C(=O)N(C)C)n(C[C@H](O)CO)c3C[C@H]2CN1C(=O)c1ccccc1 | 90 | -0.038 | i | -0.16 | 84
CC(C)Cn1c(=O)c2ccccc2n2c(SCC(=O)N3c4ccccc4CC3C)nnc12 (centres undefined) | 88 | 0.47 | i | -1.7 | 87
Cc1ccc(/C=C/C(=O)c2cc(Br)ccc2OC(=O)c2ccco2)cc1 | 53 | -2.6 | i | -1.1 | 54
COc1cccc2c1C(=O)c1c(O)c3c(c(O)c1C2=O)C[C@@](O)(C(C)=O)C[C@@H]3O[C@H]1C[C@H](N)[C@H](O)[C@H](C)O1 | 0.8* | 2.1 | i | -2 | 0.8*
Nc1c(S(=O)(=O)c2cccc(Cl)c2)c2nc3ccccc3nc2n1/N=C/c1ccc(O)c(O)c1 | 1.5* | 2.5 | i | -2.1 | 1.1*
O=C(COC(=O)CCCNC(=O)c1ccc(Cl)cc1)NC1CC1 | 94 | -0.16 | i | -0.16 | 103
COC(=O)c1ccc(C(NC(=O)c2cccnc2)NC(=O)c2cccnc2)cc1 | . | -0.5 | + | . | .
O=C(c1ccc(COc2ccccc2Cl)o1)N1CCN(Cc2ccc3c(c2)OCO3)CC1 | 94 | -0.057 | +! | -0.99 | 84
COc1ccc(CN=CC2=C(O)CNC2=O)cc1 | 108 | -0.23 | i | 0.17 | 97
COc1ccc(C(=O)c2coc(-c3ccccc3C(=O)O)c2C(=O)O)cc1 | 98 | -0.72 | i | -0.23 | 85
Cc1ccc(C)c(OCC(O)CN2CCN(CCN3C(=O)c4cccc5cccc(c45)C3=O)CC2)c1 (centres undefined) | 1.2* | -0.055 | i | -0.02 | 1.1*
CC1CCC2(CC1)NC(=O)N(CC(=O)N1CCN(S(=O)(=O)c3ccccc3)CC1)C2=O (centres undefined) | . | 0.87 | i | . | .
Cc1cnn(-c2cc(Oc3ccccc3)ncn2)c1 | 104 | -0.55 | i | -0.82 | 93
CCCC(=O)NC(c1cccs1)c1cc(Cl)c2cccnc2c1O (centres undefined) | . | -0.15 | i | . | .
COc1ccc(C(=O)Nc2nnc(-c3cccs3)s2)cc1 | 29 | 0.85 | + | -0.41 | 24
COc1cc(S(=O)(=O)N2CCOCC2)ccc1NC(=O)COC(=O)CC12CC3CC(CC(C3)C1)C2 | 90 | -0.91 | i | -0.57 | 103
CC(=O)NC1=C(N(C)C2CCS(=O)(=O)C2)C(=O)c2ccccc2C1=O (centres undefined) | 3.4* | -1.5 | i | 1.2 | 3.5*
On1onc2c3cc(-c4ccccc4)nc3ccc21 | 1.2* | 1.6 | i | -2.8 | 1.8*
COc1ccccc1OC(C)C(=O)Nc1nc(-c2ccc(S(=O)(=O)N3CCOCC3)cc2)cs1 (centres undefined) | 83 | 0.87 | i | -0.7 | 88
CCc1ccccc1S(=O)(=O)Cc1ccc(C(=O)N2CCN(c3ccccc3OC)CC2)o1 | 34 | -0.91 | + | -0.88 | 29
O=[N+]([O-])c1cc(Cl)ccc1N1CCCC1 | . | -0.33 | i | . | .
COc1ccc2cc(/C=N/NC(=O)CN(c3ccccc3C)S(=O)(=O)c3ccccc3)c(Cl)nc2c1 | 40 | 0.47 | + | -0.19 | 58
CC1CCCN(CCOCCOc2ccc(Cl)cc2Br)C1 (centres undefined) | 8 | -0.3 | i | -1.4 | 5.3*
COc1cc(/C=C/C(=O)c2cccc([N+](=O)[O-])c2)cc(OC)c1OC | 1.4* | -2.6 | i | -0.99 | 2.1*
SMILES | PTEN del growth | Dynein transport | Autophagy HCS | sdo1 growth | HCT116 bCat-KO
Cc1cc2ncn(/N=C/c3ccc([N+](=O)[O-])o3)c2cc1C | 1.6* | -0.22 | i | -1.7 | 2.5*
CSc1nc2nccc(/C=C\c3ccccc3)n2n1 | 4 | -1.7 | i | -0.66 | 4.5*
CCCOc1ccccc1-n1sc2c(c1=S)-c1cc(OC)cc3c1N(C(=O)C3=O)C2(C)C | 3.0* | -0.18 | i | 0.19 | 46
COc1ccc(-c2cc(-c3ccc(F)cc3)nc(N3CCN(C)CC3)n2)cc1 | 3.4* | -1.2 | i | -3[12.4 µM] | 3.3*
Cc1ccc(-c2nc3ccccc3n3c(C)nnc23)cc1 | 78 | 0.55 | i | -0.15 | 77
COc1ccc(S(=O)(=O)NCc2ccco2)cc1-c1nnc2c3ccccc3c(C)nn12 | 105 | 1.1 | i | -0.3 | 90
O=C(CCc1nc2ccccc2c(=O)[nH]1)NCc1ccco1 | . | -0.23 | + | . | .
C/C(=N\NC(=O)c1cc(C(C)(C)C)[nH]n1)C12CC3CC(CC(C3)C1)C2 | . | 1.7 | + | . | .

Screening data from PubChem.
